From ChEMBL document CHEMBL1125823, “2-Phenylindole-linked [2-(aminoalkyl)pyridine]dichloroplatinum(II): complexes with a selective action on estrogen receptor positive mammary tumors” (1991)

What was measured:
[1] = system: MCF7; assay: Effect on [3H]thymidine incorporation into estrogen receptor positive MCF-7 human breast cancer cells at 1x10E-6M; assay type: functional
Procedure, shortened: (§1)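 MCF-7 cells were grown in MEM with charcoal-treated 5% newborn calf serum and phenol red, then treated with compounds in 0.1% DMF (renewed on day 4) alongside DMF controls. They were labeled 3 days later with 1 µCi [³H]thymidine per well for 2 h, and incorporated radioactivity per dish was measured; mean of six dishes ± SD; % T/C.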

[2] = system: MCF7; assay: Effect on Estrogen receptor positive MCF-7 human breast cancer cell proliferation at 5x10E-6M (control = 62.7+/-8.8); assay type: functional
Procedure, shortened: (§2)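 MCF-7 cells were kept in MEM with 5% charcoal-treated newborn calf serum and phenol red for 2 weeks, then about 2×10^4 cells were plated per well. Compounds in 0.1% DMF were added 2 days later and renewed on day 4; DMF alone served as control. Coulter cell counts were taken on day 5; mean of six dishes ± SD; % T/C.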

[3] = system: MCF7; assay: Effect on [3H]thymidine incorporation into estrogen receptor positive MCF-7 human breast cancer cells at 1x10E-6M (control = 48.6+/-3.6); assay type: functional; procedure, shortened: as §1
[4] = system: MCF7; assay: Effect on Estrogen receptor positive MCF-7 human breast cancer cell proliferation at 5x10E-7M; assay type: functional; procedure, shortened: as §2
[5] = system: MCF7; assay: Effect on Estrogen receptor positive MCF-7 human breast cancer cell proliferation at 5x10E-7M (control = 62.7+/-8.8); assay type: functional; procedure, shortened: as §2
[6] = target: T1, Estrogen receptor (Mus musculus) (UniProt O08537+P19785); assay: Anti-uterotrophic effect in hormone-dependent transplant MXT bearing mice as relative uterine weight in treated and control mice at 20 mg (control=100+/-24); assay type: functional
T1 sequence (P19785 whole entry, looked up, chain 1 of 2): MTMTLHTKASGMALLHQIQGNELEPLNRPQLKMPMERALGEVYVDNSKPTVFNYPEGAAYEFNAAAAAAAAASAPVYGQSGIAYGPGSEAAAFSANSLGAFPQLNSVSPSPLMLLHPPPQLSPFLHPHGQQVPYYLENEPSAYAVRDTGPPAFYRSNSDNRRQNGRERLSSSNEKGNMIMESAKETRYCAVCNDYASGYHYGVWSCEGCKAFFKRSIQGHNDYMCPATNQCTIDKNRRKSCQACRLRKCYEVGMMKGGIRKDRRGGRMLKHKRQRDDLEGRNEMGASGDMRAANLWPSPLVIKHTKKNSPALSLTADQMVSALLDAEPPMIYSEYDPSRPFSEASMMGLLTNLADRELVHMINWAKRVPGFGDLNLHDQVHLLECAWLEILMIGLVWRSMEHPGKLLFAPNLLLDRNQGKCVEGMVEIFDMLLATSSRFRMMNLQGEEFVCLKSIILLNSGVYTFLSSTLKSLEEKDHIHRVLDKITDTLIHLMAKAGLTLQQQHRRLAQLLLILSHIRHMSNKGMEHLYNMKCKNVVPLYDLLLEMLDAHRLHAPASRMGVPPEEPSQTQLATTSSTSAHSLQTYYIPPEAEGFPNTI
T1 sequence (O08537 whole entry, looked up, chain 2 of 2): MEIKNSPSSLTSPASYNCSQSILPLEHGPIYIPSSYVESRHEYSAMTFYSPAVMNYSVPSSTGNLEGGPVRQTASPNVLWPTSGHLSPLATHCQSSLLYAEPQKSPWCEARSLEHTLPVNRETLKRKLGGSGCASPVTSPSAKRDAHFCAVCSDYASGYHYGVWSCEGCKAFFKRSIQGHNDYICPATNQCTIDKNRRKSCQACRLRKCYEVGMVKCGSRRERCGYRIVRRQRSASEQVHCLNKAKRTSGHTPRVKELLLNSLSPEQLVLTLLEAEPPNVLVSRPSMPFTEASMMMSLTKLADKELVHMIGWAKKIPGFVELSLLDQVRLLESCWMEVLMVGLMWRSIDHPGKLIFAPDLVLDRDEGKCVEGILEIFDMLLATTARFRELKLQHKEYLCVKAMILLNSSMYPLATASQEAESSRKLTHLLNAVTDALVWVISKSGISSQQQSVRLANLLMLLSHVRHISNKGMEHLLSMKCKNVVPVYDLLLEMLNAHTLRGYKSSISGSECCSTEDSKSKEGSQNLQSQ

[7] = species on record: Mus musculus; assay: Relative tumor weight in treated compared to control mice bearing hormone-dependent transplanted MXT mammary tumors at 20 mg; assay type: functional, organism-based
[8] = system: MCF7; assay: Effect on Estrogen receptor positive MCF-7 human breast cancer cell proliferation at 1x10E-6M (control = 62.7+/-8.8); assay type: functional; procedure, shortened: as §2
[9] = system: MCF7; assay: Effect on [3H]thymidine incorporation into estrogen receptor positive MCF-7 human breast cancer cells at 5x10E-7M (control=48.6+/-3.6); assay type: functional, cell-based
Procedure, shortened: (§3)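 MCF-7 cells in improved MEM with glutamine, gentamycin and 5% newborn calf serum, switched to charcoal-treated serum two weeks ahead; phenol red present; 37 °C, 5% CO2. About 2×10^4 cells plated per well; compound in 0.1% DMF added 2 days later, renewed on day 4; labelled 3 days later with 1 μCi [3H]thymidine per well for 2 h; cpm/dish, mean of six dishes ± SD.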

[10] = system: MCF7; assay: Effect on [3H]thymidine incorporation into estrogen receptor positive MCF-7 human breast cancer cells at 5x10E-6M (control = 48.6+/-3.6); assay type: functional; procedure, shortened: as §3
[11] = target: T1, Estrogen receptor (Mus musculus); assay: Anti-uterotrophic effect in mice as relative uterine weight(mg) at 250 ug; assay type: functional
Procedure, shortened: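 Immature mice received the compound sc per animal on three consecutive days, alone or with 0.4 µg estrone per animal per day. Uteri were taken 24 h after the last injection, Bouin-fixed, dried at 100 °C for 24 h and weighed. Relative uterus weight = dry weight (mg)/body weight (g) × 100; mean of 6-10 animals ± SD; Mann-Whitney U test.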

[12] = target: T1, Estrogen receptor (Mus musculus); assay: Uterotrophic effect in mice as relative uterine weight(mg) at 250 ug (control = 14.5+/-2.1); assay type: functional, tissue-based
Procedure, shortened: (§4)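 Immature mice dosed sc per animal on three consecutive days; vehicle controls. Killed and weighed 24 h after last injection; uteri fixed in Bouin solution 2 h, washed with alcoholic LiCl, dried at 100 °C for 24 h. Relative uterus weight = uterine dry weight (mg)/body weight (g) × 100; mean of 6-10 animals ± SD.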

[13] = system: MCF7; assay: Effect on [3H]thymidine incorporation into estrogen receptor positive MCF-7 human breast cancer cells at 5x10E-6M; assay type: functional; procedure, shortened: as §3
[14] = system: MCF7; assay: Effect on Estrogen receptor positive MCF-7 human breast cancer cell proliferation at 1x10E-6M; assay type: functional; procedure, shortened: as §2
[15] = system: MCF7; assay: Effect on Estrogen receptor positive MCF-7 human breast cancer cell proliferation at 5x10E-6M; assay type: functional; procedure, shortened: as §2
[16] = species on record: Mus musculus; assay: Antitumor activity in hormone-dependent transplant MXT mammary tumor bearing mice at 20 mg (control=197+/-130); assay type: functional, organism-based
[17] = target: T1, Estrogen receptor (Mus musculus); assay: Uterotrophic effect in mice as relative uterine weight(mg) at 25 ug (control = 14.5+/-2.1); assay type: functional, tissue-based; procedure, shortened: as §4
[18] = target: T1, Estrogen receptor (Mus musculus); assay: Anti-uterotrophic effect in hormone-dependent transplant MXT bearing mice as relative uterine weight in treated and control mice at 20 mg (control=100+/-30); assay type: functional
[19] = target: T1, Estrogen receptor (Mus musculus); assay: Anti-uterotrophic effect in hormone-dependent transplant MXT bearing mice as relative uterine weight in treated and control mice at 10 mg (control=100+/-30); assay type: functional
[20] = species on record: Mus musculus; assay: Anti-tumor activity in hormone-dependent transplant MXT mammary tumor bearing mice at 10 mg (control=534+/-652); assay type: functional, organism-based
[21] = system: MCF7; assay: Effect on Estrogen receptor positive MCF-7 human breast cancer cell proliferation at 1x10E-6M (control = 22.3+/-3.3); assay type: functional; procedure, shortened: as §2
[22] = system: MCF7; assay: Effect on [3H]thymidine incorporation into estrogen receptor positive MCF-7 human breast cancer cells at 5x10E-6M (control = 7.7+/-0.8); assay type: functional; procedure, shortened: as §3
[23] = species on record: Mus musculus; assay: Relative tumor weight in treated compared to control mice bearing hormone-dependent transplanted MXT mammary tumors at 10 mg; assay type: functional, organism-based
[24] = system: MCF7; assay: Effect on [3H]thymidine incorporation into estrogen receptor positive MCF-7 human breast cancer cells at 1x10E-6M (control = 7.7+/-0.8); assay type: functional; procedure, shortened: as §1
[25] = target: T1, Estrogen receptor (Mus musculus); assay: Uterotrophic effect in mice as relative uterine weight(mg) at 250 ug (control = 12.4+/-3.7); assay type: functional, tissue-based; procedure, shortened: as §4
[26] = species on record: Mus musculus; assay: Anti-tumor activity in hormone-dependent transplant MXT mammary tumor bearing mice at 20 mg (control=534+/-652); assay type: functional, organism-based
[27] = target: T1, Estrogen receptor (Mus musculus); assay: Uterotrophic effect in mice as relative uterine weight(mg) at 25 ug (control = 12.4+/-3.7); assay type: functional, tissue-based; procedure, shortened: as §4
[28] = system: MCF7; assay: Effect on Estrogen receptor positive MCF-7 human breast cancer cell proliferation at 5x10E-6M (control = 22.3+/-3.3); assay type: functional; procedure, shortened: as §2
[29] = target: T1, Estrogen receptor (Mus musculus); assay: Percent inhibition of estrone stimulated uterotrophic effect in mice at 250 ug; assay type: functional
Procedure, shortened: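 Immature mice given test compound per animal sc on three consecutive days together with 0.4 μg estrone/animal/day. Killed 24 h after last injection; uteri fixed in Bouin, dried 100 °C 24 h and weighed. Inhibition = 100 − [(W_S,T − W_V)/(W_S − W_V) × 100] using relative uterus weights; 6-10 animals; Wilcoxon-Mann-Whitney U test.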

[30] = target: T1, Estrogen receptor (Mus musculus); assay: Uterotrophic effect in mice as relative uterine weight(mg) at 25 ug (control = 14.6+/-2.7); assay type: functional, tissue-based; procedure, shortened: as §4
[31] = system: MCF7; assay: Effect on Estrogen receptor positive MCF-7 human breast cancer cell proliferation at 1x10E-6M (control = 62.3+/-8.8); assay type: functional; procedure, shortened: as §2
[32] = system: MCF7; assay: Effect on [3H]thymidine incorporation into estrogen receptor positive MCF-7 human breast cancer cells at 1x10E-6M (control = 43.4+/-1.8); assay type: functional; procedure, shortened: as §1
[33] = system: MCF7; assay: Effect on [3H]thymidine incorporation into estrogen receptor positive MCF-7 human breast cancer cells at 5x10E-6M (control = 43.4+/-1.8); assay type: functional; procedure, shortened: as §3
[34] = system: MCF7; assay: Effect on Estrogen receptor positive MCF-7 human breast cancer cell proliferation at 5x10E-6M (control = 62.3+/-8.8); assay type: functional; procedure, shortened: as §2
[35] = target: T1, Estrogen receptor (Mus musculus); assay: Uterotrophic effect in mice as relative uterine weight(mg) at 250 ug (control = 14.6+/-2.7); assay type: functional, tissue-based; procedure, shortened: as §4
[36] = system: MCF7; assay: Effect on Estrogen receptor positive MCF-7 human breast cancer cell proliferation at 5x10E-6M (control = 66.9+/-7.0); assay type: functional; procedure, shortened: as §2
[37] = system: MCF7; assay: Effect on Estrogen receptor positive MCF-7 human breast cancer cell proliferation at 1x10E-6M (control = 66.9+/-7.0); assay type: functional; procedure, shortened: as §2
[38] = system: MCF7; assay: Effect on [3H]thymidine incorporation into estrogen receptor positive MCF-7 human breast cancer cells at 1*10^-6 M (control = 28.2+/-3.0); assay type: functional; procedure, shortened: as §1
[39] = system: MCF7; assay: Effect on [3H]thymidine incorporation into estrogen receptor positive MCF-7 human breast cancer cells at 5x10E-6M (control = 28.2+/-3.0); assay type: functional; procedure, shortened: as §3
[40] = target: T1, Estrogen receptor (Mus musculus); assay: Uterotrophic effect in mice as relative uterine weight(mg) at 250 ug (control = 12.3+/-3.7); assay type: functional, tissue-based; procedure, shortened: as §4
[41] = target: T1, Estrogen receptor (Mus musculus); assay: Uterotrophic effect in mice as relative uterine weight(mg) at 25 ug (control = 12.3+/-3.7); assay type: functional, tissue-based; procedure, shortened: as §4

## [5-hydroxy-2-(4-hydroxyphenyl)-1-[omega-[(2-pyridylmethyl)amino]hexyl]indole]dichloroplatinum (II) complex
[1]
  T/C: 57%
[2]
  Cell no/dish: 345000
[3]
  Activity: 27500
[4]
  T/C: 77%
[5]
  Cell no/dish: 482000
[6]
  T/C: 103%
[7]
  T/C: 40%
[8]
  Cell no/dish: 401000
[9]
  [3H] thymidine cpm/dish: 33400
[10]
  Activity: 16700
[11]
  Relative uterus weight: 52.7 mg
[12]
  Relative uterus weight: 16.3 mg
[13]
  T/C: 34%
[14]
  T/C: 64%
[15]
  T/C: 55%
[16]
  Tumor weight: 80 mg
[17]
  Relative uterus weight: 12.7 mg

## [5-hydroxy-3-methyl-2-(4-hydroxyphenyl)-1-[omega-[(2-pyridylmethyl)amino]hexyl]indole]dichloroplatinum (II) complex
[1]
  T/C: 18%
[18]
  T/C: 113%
[19]
  T/C: 92%
[7]
  T/C: 22%
[20]
  Tumor weight: 195 mg
[21]
  Cell no/dish: 116000
[11]
  Relative uterus weight: 56.3 mg
[22]
  Activity: 900
[23]
  T/C: 36%
[24]
  Activity: 1400
[25]
  Relative uterus weight: 22.5 mg
[26]
  Tumor weight: 121 mg
[13]
  T/C: 12%
[14]
  T/C: 52%
[15]
  T/C: 56%
[27]
  Relative uterus weight: 20.2 mg
[28]
  Cell no/dish: 124000

## [5-hydroxy-3-methyl-2-(4-hydroxyphenyl)-1-[omega-[(2-pyridylmethyl)amino]butyl]indole]dichloroplatinum (II) complex
[1]
  T/C: 88%
[29]
  inhibition: 5%
[11]
  Relative uterus weight: 51.8 mg
[30]
  Relative uterus weight: 21.5 mg
[31]
  Cell no/dish: 554000
[32]
  Activity: 38400
[33]
  Activity: 29500
[13]
  T/C: 68%
[14]
  T/C: 89%
[34]
  Cell no/dish: 489000
[15]
  T/C: 79%
[35]
  Relative uterus weight: 14.8 mg

## [5-hydroxy-3-methyl-2-(4-hydroxyphenyl)-1-[omega-[(2-pyridylmethyl)amino]pentyl]indole]dichloroplatinum (II) complex
[1]
  T/C: 60%
[36]
  Cell no/dish: 571000
[37]
  Cell no/dish: 674000
[38]
  Activity: 16900
[11]
  Relative uterus weight: 46.6 mg
[39]
  Activity: 15200
[40]
  Relative uterus weight: 22.1 mg
[13]
  T/C: 54%
[14]
  T/C: 101%
[41]
  Relative uterus weight: 16.3 mg
[15]
  T/C: 85%
